The source made the active and inactive calls.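 Rule for the calls: active = cell viability under 70% at any tested concentration, a measure not printed in our tables; inactive = the rest.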
Tested on: HEp-2 viability, luminescence cytotoxicity counter-screen
Assay: HEp-2 viability loss, luminescent readout – cell-based, synthesized compounds, set 5, cytotoxicity control for RSV inhibitor project, dose response (AID 493090)
Outline: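 System – HEp-2 human cell line, uninfected, for cytotoxicity · Input – 10,595 HEp-2 cells per well · Buffer or medium – DMEM/F12 assay medium with 0.5% DMSO final · Compound – 8 points, 1:2 steps, 0.39–50 µM · Times – 6 d compound exposure, 37 °C · Signal – CellTiter-Glo luminescence · Evaluation – % viability vs cell controls, CC50 from constrained four-parameter fit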

In the case of `CC(=O)c1ccccc1NC(=O)[C@@H]1CCCN1S(=O)(=O)c1cccc2cccnc12`, the CC50 is reported as > 50 µM (inactive).
`Cc1ncccc1NC(=O)[C@@H]1CCCN1S(=O)(=O)c1cccc2cccnc12` was tested, and the CC50 was > 50 µM (inactive).
For `COCCCNC(=O)c1ccc(Cn2c(=O)c3ccccc3n(Cc3ccc(C)cc3)c2=O)cc1`, the CC50 was > 50 µM (inactive).
With `CCOC(=O)c1ccc2[nH]c3c(c2c1)CN(C)CC3` the CC50 was > 50 µM (inactive).

From PubChem BioAssay AID493090 (Southern Research Specialized Biocontainment Screening …, 2011)
